Experimental data from publication PMC7004521 (Cancer Science, 2019).

Experiment: Adverse events suspected to be study drug related, phase 1 study
Type: in vivo, human
Outline: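 Adult patients with advanced solid tumours and confirmed MET dysregulation took oral capsules twice daily from 100 up to 600 mg in escalation, or 400 mg bid tablets, in 28-day cycles. Expansion was 600 mg bid capsules, with a switch to 400 mg bid tablets allowed. Patients were included if they had ≥1 dose and ≥1 valid post-baseline safety assessment. Events were graded by CTCAE v4.0.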

[1] = drug-related, escalation 600 mg bid n=8
[2] = drug-related, escalation 100-350 mg bid n=16
[3] = drug-related, expansion RP2D HCC n=11
[4] = drug-related, expansion RP2D gastric cancer n=9
[5] = drug-related, expansion RP2D other n=18

CNC(=O)c1ccc(-c2cnc3ncc(Cc4ccc5ncccc5c4)n3n2)cc1F [capmatinib]
4 (22) n (%): Peripheral edema, all grades [5] | Vomiting, all grades [5]
2 (11) n (%): AST increased, all grades [5] | Decreased appetite, all grades [5] | Dyspepsia, all grades [5] | Localized edema, all grades [5] | Maculo‐papular rash, all grades [5] | Myalgia, all grades [5]
3 (38) n (%): Nausea, all grades [1] | Vomiting, all grades [1]
4 (25) n (%): Asthenia, all grades [2] | Vomiting, all grades [2]
3 (27) n (%): Fatigue, all grades [3] | Peripheral edema, all grades [3] | Vomiting, all grades [3]
2 (18) n (%): Decreased appetite, all grades [3] | Lipase increased, all grades [3] | Lipase increased, grade 3/4 [3]
3 (17) n (%): Diarrhea, all grades [5] | Fatigue, all grades [5]
3 (19) n (%): Blood bilirubin increased, all grades [2] | Fatigue, all grades [2] | Hypoalbuminemia, all grades [2] | Nausea, all grades [2] | Peripheral edema, all grades [2]
3 (33) n (%): Fatigue, all grades [4] | Peripheral edema, all grades [4]
5%: lipase increase, grade 3 or 4 (suspected study drug‐related, dose‐expansion cohorts)
1 (13) n (%): Peripheral edema, all grades [1] | Stomatitis, all grades [1] | Total protein decreased, all grades [1]
0 n (%): Hypoalbuminemia, grade 3/4 [1] | Hypophagia, all grades [1] | Hypophagia, grade 3/4 [1] | Lipase increased, all grades [1] | Lipase increased, grade 3/4 [1] | Maculo‐papular rash, all grades [1] | Maculo‐papular rash, grade 3/4 [1] | Myalgia, all grades [1] | Myalgia, grade 3/4 [1] | Nausea, grade 3/4 [1] | Odynophagia, all grades [1] | Odynophagia, grade 3/4 [1] | Peripheral edema, grade 3/4 [1] | Pyrexia, all grades [1] | Pyrexia, grade 3/4 [1] | Stomatitis, grade 3/4 [1] | Thrombocytopenia, all grades [1] | Thrombocytopenia, grade 3/4 [1] | Total protein decreased, grade 3/4 [1] | Upper abdominal pain, all grades [1] | Upper abdominal pain, grade 3/4 [1] | Vomiting, grade 3/4 [1] | ALT increased, all grades [2] | ALT increased, grade 3/4 [2] | Asthenia, grade 3/4 [2] | Blood creatinine increased, grade 3/4 [2] | Constipation, grade 3/4 [2] | Diarrhea, grade 3/4 [2] | Dizziness, all grades [2] | Dizziness, grade 3/4 [2] | Dyspepsia, all grades [2] | Dyspepsia, grade 3/4 [2] | Headache, grade 3/4 [2] | Maculo‐papular rash, all grades [2] | Maculo‐papular rash, grade 3/4 [2] | Myalgia, grade 3/4 [2] | Nausea, grade 3/4 [2] | Odynophagia, grade 3/4 [2] | Pyrexia, grade 3/4 [2] | Stomatitis, all grades [2] | Stomatitis, grade 3/4 [2] | Thrombocytopenia, grade 3/4 [2] | Total protein decreased, grade 3/4 [2] | Upper abdominal pain, grade 3/4 [2] | Vomiting, grade 3/4 [2] | ALT increased, all grades [3] | ALT increased, grade 3/4 [3] | Amylase increased, all grades [3] | Amylase increased, grade 3/4 [3] | Asthenia, grade 3/4 [3] | Blood bilirubin increased, all grades [3] | Blood bilirubin increased, grade 3/4 [3] | Constipation, all grades [3] | Constipation, grade 3/4 [3] | Decreased appetite, grade 3/4 [3] | Diarrhea, grade 3/4 [3] | Dizziness, grade 3/4 [3] | Dyspepsia, all grades [3] | Dyspepsia, grade 3/4 [3] | Fatigue, grade 3/4 [3] | Headache, all grades [3] | Headache, grade 3/4 [3] | Hypoalbuminemia, all grades [3] | Hypoalbuminemia, grade 3/4 [3] | Localized edema, all grades [3] | Localized edema, grade 3/4 [3] | Maculo‐papular rash, all grades [3] | Maculo‐papular rash, grade 3/4 [3] | Myalgia, all grades [3] | Myalgia, grade 3/4 [3] | Odynophagia, all grades [3] | Odynophagia, grade 3/4 [3] | Peripheral edema, grade 3/4 [3] | Pyrexia, all grades [3] | Pyrexia, grade 3/4 [3] | Stomatitis, all grades [3] | Stomatitis, grade 3/4 [3] | Thrombocytopenia, grade 3/4 [3] | Total protein decreased, all grades [3] | Total protein decreased, grade 3/4 [3] | Upper abdominal pain, all grades [3] | Upper abdominal pain, grade 3/4 [3] | Amylase increased, all grades [4] | Amylase increased, grade 3/4 [4] | Asthenia, all grades [4] | Asthenia, grade 3/4 [4] | Blood bilirubin increased, all grades [4] | Blood bilirubin increased, grade 3/4 [4] | Blood creatinine increased, all grades [4] | Blood creatinine increased, grade 3/4 [4] | Constipation, all grades [4] | Constipation, grade 3/4 [4] | Decreased appetite, all grades [4] | Decreased appetite, grade 3/4 [4] | Diarrhea, all grades [4] | Diarrhea, grade 3/4 [4] | Dizziness, all grades [4] | Dizziness, grade 3/4 [4] | Dyspepsia, all grades [4] | Dyspepsia, grade 3/4 [4] | Headache, grade 3/4 [4] | Hypoalbuminemia, all grades [4] | Hypoalbuminemia, grade 3/4 [4] | Lipase increased, all grades [4] | Lipase increased, grade 3/4 [4] | Localized edema, all grades [4] | Localized edema, grade 3/4 [4] | Maculo‐papular rash, all grades [4] | Maculo‐papular rash, grade 3/4 [4] | Myalgia, all grades [4] | Myalgia, grade 3/4 [4] | Nausea, all grades [4] | Nausea, grade 3/4 [4] | Odynophagia, all grades [4] | Odynophagia, grade 3/4 [4] | Peripheral edema, grade 3/4 [4] | Pyrexia, all grades [4] | Pyrexia, grade 3/4 [4] | Stomatitis, all grades [4] | Stomatitis, grade 3/4 [4] | Total protein decreased, all grades [4] | Total protein decreased, grade 3/4 [4] | Upper abdominal pain, all grades [4] | Upper abdominal pain, grade 3/4 [4] | Vomiting, all grades [4] | Vomiting, grade 3/4 [4] | Amylase increased, all grades [5] | Amylase increased, grade 3/4 [5] | Asthenia, grade 3/4 [5] | Blood bilirubin increased, all grades [5] | Blood bilirubin increased, grade 3/4 [5] | Blood creatinine increased, grade 3/4 [5] | Constipation, grade 3/4 [5] | Decreased appetite, grade 3/4 [5] | Diarrhea, grade 3/4 [5] | Dizziness, grade 3/4 [5] | Dyspepsia, grade 3/4 [5] | Fatigue, grade 3/4 [5] | Headache, all grades [5] | Headache, grade 3/4 [5] | Hypoalbuminemia, grade 3/4 [5] | Lipase increased, grade 3/4 [5] | Localized edema, grade 3/4 [5] | Maculo‐papular rash, grade 3/4 [5] | Myalgia, grade 3/4 [5] | Nausea, grade 3/4 [5] | Odynophagia, all grades [5] | Odynophagia, grade 3/4 [5] | Peripheral edema, grade 3/4 [5] | Pyrexia, all grades [5] | Pyrexia, grade 3/4 [5] | Stomatitis, grade 3/4 [5] | Thrombocytopenia, all grades [5] | Thrombocytopenia, grade 3/4 [5] | Total protein decreased, all grades [5] | Total protein decreased, grade 3/4 [5] | Upper abdominal pain, all grades [5] | Upper abdominal pain, grade 3/4 [5] | Vomiting, grade 3/4 [5]
5 (31) n (%): Decreased appetite, all grades [2]
2 (13) n (%): Amylase increased, all grades [2] | Blood creatinine increased, all grades [2] | Constipation, all grades [2] | Diarrhea, all grades [2] | Fatigue, grade 3/4 [2] | Hypophagia, all grades [2] | Hypophagia, grade 3/4 [2] | Myalgia, all grades [2]
5 (46) n (%): Nausea, all grades [3]
1 (6) n (%): AST increased, all grades [2] | Amylase increased, grade 3/4 [2] | Blood bilirubin increased, grade 3/4 [2] | Decreased appetite, grade 3/4 [2] | Headache, all grades [2] | Hypoalbuminemia, grade 3/4 [2] | Lipase increased, all grades [2] | Lipase increased, grade 3/4 [2] | Odynophagia, all grades [2] | Peripheral edema, grade 3/4 [2] | Pyrexia, all grades [2] | Thrombocytopenia, all grades [2] | Total protein decreased, all grades [2] | Upper abdominal pain, all grades [2] | ALT increased, all grades [5] | ALT increased, grade 3/4 [5] | Asthenia, all grades [5] | Blood creatinine increased, all grades [5] | Constipation, all grades [5] | Dizziness, all grades [5] | Hypoalbuminemia, all grades [5] | Lipase increased, all grades [5] | Stomatitis, all grades [5]
6 (33) n (%): Nausea, all grades [5]
1 (9) n (%): AST increased, all grades [3] | AST increased, grade 3/4 [3] | Asthenia, all grades [3] | Blood creatinine increased, all grades [3] | Blood creatinine increased, grade 3/4 [3] | Dizziness, all grades [3] | Nausea, grade 3/4 [3] | Thrombocytopenia, all grades [3] | Vomiting, grade 3/4 [3]
4 (36) n (%): Diarrhea, all grades [3]
1 (11) n (%): ALT increased, all grades [4] | ALT increased, grade 3/4 [4] | AST increased, all grades [4] | Fatigue, grade 3/4 [4] | Headache, all grades [4] | Thrombocytopenia, all grades [4] | Thrombocytopenia, grade 3/4 [4]
